Results reported in ChEMBL document CHEMBL3784931, “Synthesis and evaluation of novel angiotensin II receptor 1 antagonists as anti-hypertension drugs” (Bioorg Med Chem, 2016).

Key:
Rattus norvegicus [1] = experiment: Antihypertensive activity in spontaneous hypertensive rat model assessed as mean blood pressure at 15 mg/kg, po administered for 2 hrs; assay type: functional
Summary of the method: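 Male SHRs were randomized, n = 6 per group. Compound was suspended in DMSO/oleic acid (1:4) and given by oral gavage; vehicle controls got the same volume of solvent. SBP and DBP were recorded in conscious animals by noninvasive tail-artery manometry. MBP = (SBP − DBP)/3 + DBP. Data are mean ± SEM, with p < 0.05 taken as significant.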

[2] = Cmax in Wistar rat stomach at 10 mg/kg, po after 0.5 to 72 hrs by HPLC analysis; assay type: ADME, organism-based; set-up: dose 10 mg/kg, route oral
Summary of the method: (§1)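 Wistar rats were dosed orally and killed by abdominal aorta transection at 0.5, 1, 2, 4, 6, 8, 12, 24, 48 and 72 h. Organs were excised at once, minced and homogenized at 4 °C in normal saline to a 25% (w/v) homogenate. After spinning at 3000 × g, 4 °C, 10 min, supernatants were analysed by HPLC. Values are mean ± SEM, n = 5 per point.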

[3] = Elimination rate constant in Wistar rat heart at 10 mg/kg, po after 0.5 to 72 hrs by HPLC analysis; assay type: ADME, organism-based; summary of the method: as §1
[4] = Terminal half life in Wistar rat kidney at 10 mg/kg, po after 0.5 to 72 hrs by HPLC analysis; assay type: ADME, organism-based; conditions: read-out: beta t1/2 (converted); summary of the method: as §1
[5] = Tmax in Wistar rat plasma at 10 mg/kg, po after 0.5 to 72 hrs by HPLC analysis; assay type: ADME, organism-based
Summary of the method: (§2)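 Wistar rats got an oral dose. Venous blood (0.5 mL) was taken predose and at 0.5, 1, 2, 4, 6, 8, 12, 24, 48 and 72 h, and plasma was spun 4000 × g, 4 °C, 10 min. Samples with internal standard were acetonitrile-precipitated, filtered and run on C18 reverse-phase HPLC with UV detection. Calibration used weighted regression of peak height ratio.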

[6] = Terminal half life in Wistar rat lung at 10 mg/kg, po after 0.5 to 72 hrs by HPLC analysis; assay type: ADME, organism-based; conditions: read-out: beta t1/2 (converted); summary of the method: as §1
[7] = Acute toxicity in ICR mouse assessed as mortality administered intragastrically daily for 2 weeks measured during compound dosing; assay type: organism-based; conditions: in vivo, po
Summary of the method: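 Sixty normal ICR mice (half male, half female, 20 ± 2 g) given intragastric doses of 1200, 1600, 2133.3, 2844.40, 5056.79 and 6742.38 mg/kg. Survival checked daily for two weeks.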

[8] = Acute toxicity in ICR mouse assessed as mortality at 2133.30 mg/kg, ig administered daily for 2 weeks measured during compound dosing; assay type: organism-based; conditions: in vivo, po, 2133.3 mg/kg
Summary of the method: (§3)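 ICR mice, sixty in total, half male and half female, 20 ± 2 g. Intragastric dosing at 1200, 1600, 2133.3, 2844.40, 5056.79 or 6742.38 mg/kg. Animals watched daily over two weeks for survival and physiological abnormalities or untoward reactions. Percent mortality recorded per dose group.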

[9] = Acute toxicity in ICR mouse assessed as mortality at 2844.40 mg/kg, ig administered daily for 2 weeks measured during compound dosing; assay type: organism-based; conditions: in vivo, po, 2844.4 mg/kg; summary of the method: as §3
Mus musculus [10] = experiment: Acute toxicity in ICR mouse assessed as respiratory movements at 1200 mg/kg, ig administered daily for 2 weeks measured during compound dosing; assay type: organism-based; conditions: in vivo, po, 336 h; summary of the method: as §3
Stomach = experiment: AUC (0 to 72 hrs) in Wistar rat stomach at 10 mg/kg, po by HPLC analysis; assay type: ADME, organism-based; set-up: time < 72 hr, dose 10 mg/kg, route oral; conditions: in vivo; summary of the method: as §1
Mus musculus [11] = experiment: Acute toxicity in ICR mouse assessed as obvious untoward reaction at 1200 to 6742.38, ig administered daily for 2 weeks during compound dosing; assay type: organism-based; conditions: in vivo, po, 336 h; summary of the method: as §3
[12] = Acute toxicity in ICR mouse assessed as mortality at 5056.79 mg/kg, ig administered daily for 2 weeks measured during compound dosing; assay type: organism-based; conditions: in vivo, po; summary of the method: as §3
[13] = Cmax in Wistar rat lung at 10 mg/kg, po after 0.5 to 72 hrs by HPLC analysis; assay type: ADME, organism-based; set-up: dose 10 mg/kg, route oral; summary of the method: as §1
[14] = target: T1, Type-1 angiotensin II receptor A (Rattus norvegicus, UniProt P25095); experiment: Displacement of [125I]-Ang II from Angiotensin 2 type-1A receptor in rat vascular smooth muscle cells after 150 mins by gamma counting method
T1 sequence (P25095 whole entry): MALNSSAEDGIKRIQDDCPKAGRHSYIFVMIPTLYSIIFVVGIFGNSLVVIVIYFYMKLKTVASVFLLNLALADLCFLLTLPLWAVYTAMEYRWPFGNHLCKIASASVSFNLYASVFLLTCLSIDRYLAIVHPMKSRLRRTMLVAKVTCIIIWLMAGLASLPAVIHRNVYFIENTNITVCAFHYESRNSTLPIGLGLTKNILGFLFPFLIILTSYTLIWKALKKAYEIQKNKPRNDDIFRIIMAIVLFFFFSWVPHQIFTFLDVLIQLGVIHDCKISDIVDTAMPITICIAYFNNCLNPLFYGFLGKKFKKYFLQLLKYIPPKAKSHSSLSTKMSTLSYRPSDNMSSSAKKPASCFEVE
Summary of the method: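 Rat vascular smooth muscle cells (passages 3–6) were seeded at 10⁶ cells/well and grown at 37 °C in 5% CO₂. Nonspecific binding was taken with 1 µM Ang II. Cells were washed three times, lysed 10 min in 0.1 M NaOH, and bound radioactivity was gamma counted.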

Mus musculus [15] = experiment: Acute toxicity in ICR mouse assessed as change in body weight at 1200 to 6742.38 mg/kg, ig administered daily for 2 weeks during compound dosing; assay type: organism-based; conditions: in vivo, po, 336 h
Summary of the method: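 Male and female ICR mice (20 ± 2 g) received intragastric doses of 1200–6742.38 mg/kg. Body weight of surviving mice compared after two weeks of observation.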

[16] = Terminal half life in Wistar rat stomach at 10 mg/kg, po after 0.5 to 72 hrs by HPLC analysis; assay type: ADME, organism-based; conditions: read-out: beta t1/2 (converted); summary of the method: as §1
[17] = Tmax in Wistar rat spleen at 10 mg/kg, po after 0.5 to 72 hrs by HPLC analysis; assay type: ADME, organism-based; summary of the method: as §1
Lung = experiment: AUC (0 to 72 hrs) in Wistar rat lung at 10 mg/kg, po by HPLC analysis; assay type: ADME, organism-based; set-up: dose 10 mg/kg, time < 72 hr, route oral; conditions: in vivo; summary of the method: as §1
[18] = Elimination rate constant in Wistar rat lung at 10 mg/kg, po after 0.5 to 72 hrs by HPLC analysis; assay type: ADME, organism-based; summary of the method: as §1
[19] = Elimination rate constant in Wistar rat spleen at 10 mg/kg, po after 0.5 to 72 hrs by HPLC analysis; assay type: ADME, organism-based; summary of the method: as §1
Mus musculus [20] = experiment: Acute toxicity in ICR mouse assessed as pathological changes in organs and tissues at 1200 to 6742.38, ig administered daily for 2 weeks measured on 15th day; assay type: organism-based; conditions: in vivo, po, 336 h
Summary of the method: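 ICR mice of both sexes (20 ± 2 g) dosed intragastrically at 1200–6742.38 mg/kg and observed for two weeks. Surviving mice then dissected and examined with the naked eye.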

[21] = Cmax in Wistar rat kidney at 10 mg/kg, po after 0.5 to 72 hrs by HPLC analysis; assay type: ADME, organism-based; set-up: dose 10 mg/kg, route oral; summary of the method: as §1
[22] = Elimination rate constant in Wistar rat plasma at 10 mg/kg, po after 0.5 to 72 hrs by HPLC analysis; assay type: ADME, organism-based; summary of the method: as §2
Mus musculus [23] = experiment: Acute toxicity in ICR mouse assessed as hyperthyroidism at 1600 to 6742.38 mg/kg, ig administered daily for 2 weeks measured 5 hrs post last dose; assay type: organism-based; conditions: in vivo, po; summary of the method: as §3
Heart = experiment: AUC (0 to 72 hrs) in Wistar rat heart at 10 mg/kg, po by HPLC analysis; assay type: ADME, organism-based; set-up: time < 72 hr, dose 10 mg/kg, route oral; conditions: in vivo; summary of the method: as §1
Kidney = experiment: AUC (0 to 72 hrs) in Wistar rat kidney at 10 mg/kg, po by HPLC analysis; assay type: ADME, organism-based; set-up: dose 10 mg/kg, time < 72 hr, route oral; conditions: in vivo; summary of the method: as §1
[24] = Elimination rate constant in Wistar rat stomach at 10 mg/kg, po after 0.5 to 72 hrs by HPLC analysis; assay type: ADME, organism-based; summary of the method: as §1
[25] = Terminal half life in Wistar rat spleen at 10 mg/kg, po after 0.5 to 72 hrs by HPLC analysis; assay type: ADME, organism-based; conditions: read-out: beta t1/2 (converted); summary of the method: as §1
Rattus norvegicus [26] = experiment: Effect on heart rate in spontaneous hypertensive rat model at 10 and 15 mg/kg, po; assay type: ADME, organism-based; conditions: in vivo

CCCCc1nc(Cl)c(C(=O)O)n1Cc1ccc(-c2ccccc2-c2noc(=O)[nH]2)cc1
Activity (Rattus norvegicus [1]): 62 mmHg | Cmax [2]: 8.91 ng/g | k el [3]: 2.11e-05 s⁻¹ | half-life [4]: 15.6 h | Tmax [5]: 2 h | half-life [6]: 12.4 h | LD50 at 336 h [7]: 2970 mg/kg | mortality at 336 h [8]: 20% | mortality at 336 h [9]: 40% | Activity (Mus musculus [10]): Non-toxic | AUC (Stomach): 221.03 ng·h/g | Activity (Mus musculus [11]): Non-toxic | mortality at 336 h [12]: 90% | Cmax [13]: 9.16 ng/g | IC50 [14]: 3.16 nM | Ki [14]: 2.29 nM | Activity (Mus musculus [15]): Non-toxic | half-life [16]: 15.1 h | Tmax [17]: 4 h | AUC (Lung): 213.96 ng·h/g | k el [18]: 1.64e-05 s⁻¹ | k el [19]: 2.19e-05 s⁻¹ | Activity (Mus musculus [20]): Non-toxic | Cmax [21]: 10.5 ng/g | k el [22]: 1.11e-05 s⁻¹ | Activity (Mus musculus [23]): Toxic | AUC (Heart): 200.41 ng·h/g | AUC (Kidney): 202.97 ng·h/g | k el [24]: 1.39e-05 s⁻¹ | half-life [25]: 8.74 h | Activity (Rattus norvegicus [26]): Non-toxic
